Screens (PubChem BioAssay)
HNF4A DNA FP: change in binding of human HNF4 alpha to DNA | actives 0.3% (n = 360,000) | P41235 | activity change, % at 10 µM | HNF4a-FITC DNA binding, fluorescence polarization, 1 h; in the data active means activity change above about 30%, passing the limit was not always enough
CSN deneddyl inh: blocks human CSN-mediated cullin deneddylation. Q92905. Purified CSN, SCF-Nedd8-OG deneddylation, fluorescence polarization. inhibition, % at 12.5 µM. actives 0.38% (n = 360,000). AID 651999;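 active means pattern-corrected inhibition above about 35%, with an unprinted fluorescence ratio check between 0.5 and 1.5, limit read from the data, passing the limit was not always enough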;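 further: 0% = enzyme with substrate and 100% = substrate without enzyme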
Target sequence (Q92905 whole entry, looked up, one chain of several): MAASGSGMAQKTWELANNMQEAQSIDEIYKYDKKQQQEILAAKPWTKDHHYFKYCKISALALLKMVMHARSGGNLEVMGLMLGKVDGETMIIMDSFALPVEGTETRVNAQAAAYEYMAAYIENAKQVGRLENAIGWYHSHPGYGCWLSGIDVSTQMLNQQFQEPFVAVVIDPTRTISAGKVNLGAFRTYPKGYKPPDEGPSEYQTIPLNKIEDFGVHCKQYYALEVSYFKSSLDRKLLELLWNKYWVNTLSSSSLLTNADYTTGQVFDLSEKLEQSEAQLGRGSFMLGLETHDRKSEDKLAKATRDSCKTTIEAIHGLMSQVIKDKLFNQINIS
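Assay system: purified human Csn5 enzyme expressed in HEK293T cells; measure: % inhibition; also added: SCFSkp2-Nedd8OG substrate at 10 nM final; technique: fluorescence polarization; times: reaction 90 min, room temperature; medium: Tris buffer pH 7.5, NaCl, DTT, Tween-20, trehalose, ovalbumin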
IDE act: boosts human insulin-degrading enzyme activity in HEK cells. P14735. FAbeta-B cleavage, fluorescence polarization; 0% vehicle, 100% cell-free pure enzyme wells. activation, % at 5.96 µM. actives 0.073% (n = 340,000);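 active means activation above the mean of all tested compounds plus 3 SD, set per screening campaign, cut at about 17% in these data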
TPT1 inhibitor: blocks Candida albicans tRNA 2'-phosphotransferase | recombinant caTPT1, FP RNA substrate dephosphorylation | actives 0.81% (n = 300,000) | inhibition, % at 5 µM;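 active means inhibition above the mean of all tested compounds plus 3 SD, set per screening campaign, cut at about 24% in these data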;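 further: plate controls were DMSO alone for no effect and ferristatin control at 100 nM for full effect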
IDE cell inh: inhibits human insulin-degrading enzyme in HEK cells; AID 434962; inhibition, % at 5.59 µM; FAbetaB cleavage, fluorescence polarization; actives 0.41% (n = 320,000); P14735;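 active means percent inhibition above the average of all tested compounds plus 3 SD, set per screening campaign, cut at about 16% in these data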;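 further: IDE supplied by intact live HEK cells; FP after avidin binding of uncleaved biotin substrate so inhibition keeps polarization high; 0% = DMSO wells and 100% = 60 µM reference IDE inhibitor Ii1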
TbMetRS inhib: blocks T. brucei methionyl-tRNA synthetase activity; purified T. brucei MetRS, ATP depletion, Kinase-Glo luminescence; inhibition, % at 11.9 µM; actives 0.4% (n = 360,000);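 active means inhibition above a per-plate cutoff of the control wells' mean inhibition plus 3 SD, cut at about 5.5% in these data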;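 further: 0% = DMSO wells median and 100% = median of wells with control inhibitor compound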
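Assay system: T. brucei methionyl-tRNA synthetase, purified | Medium: HEPES buffer with MgCl2, KCl, DTT, spermine, BSA, pyrophosphatase | Compound: 11.9 µM single point | Incubation: 15 min enzyme-compound preincubation, 2 h reaction, 10 min detection, 25 °C | Measured by: Kinase-Glo luciferase luminescence reporting remaining unconsumed ATP | Measure: % inhibition normalized to control-well medians | Replication: Singlicate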
TbMetRS confirm: Trypanosoma brucei MetRS inhibition confirmed. actives 93% (n = 1,400). T. brucei MetRS enzyme, luminescence (ATP depletion). shares compounds with TbMetRS inhib. AID 624412. inhibition, % at 11.9 µM; in the data active means inhibition above about 7%
Jurkat cytotox: Jurkat T cell cytotoxicity for MetRS hits | shares compounds with TbMetRS inhib | Jurkat cells viability, ATP luminescence | inhibition, % at 8.3 µM | actives 12% (n = 1,400) | AID 624413; in the data active means inhibition above about 15%;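 further: 0% = vehicle and 100% = reference inhibitor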
TbMetRS FP orth: inhibits T. brucei methionyl tRNA synthetase in orthogonal FP test; shares compounds with TbMetRS inhib; purified T. brucei MetRS, fluorescence polarization; inhibition, % at 11.9 µM; actives 44% (n = 1,400); AID 651607; in the data active means inhibition above about 17%;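 further: 0% = vehicle wells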
* hit, by the source's call; . = no result shown. An excerpt weighted towards active compounds, which were near 1.7% of everything screened.

SMILES | HNF4A DNA FP | CSN deneddyl inh | IDE act | TPT1 inhibitor | IDE cell inh | TbMetRS inhib | TbMetRS confirm | Jurkat cytotox | TbMetRS FP orth
CCC[C@H]1CN(Cc2cccnc2)C(=O)[C@@H]1CC(=O)Nc1ccc(Br)cc1 | 1.7 | -4.5 | . | . | . | 71.6* | 87.3* | -3.6 | 61.0*
Oc1c(Cl)cc(Cl)cc1CNc1nc2ccccc2[nH]1 | 8.8 | 1.0 | 2.2 | 1.0 | -5.6 | 92.9* | 107.6* | 0.3 | 101.9*
O=C(/C=C/c1ccc(-c2ccccc2)o1)c1ccccc1 | 2.5 | 4.1 | -3.8 | 13.1 | -0.3 | 0.3 | . | . | .
CCNC(=O)C1(C)CCCN(C(=O)c2ccc3c(c2)C(C)(C)CCC3(C)C)C1 (stereo not given) | 6.0 | -0.2 | . | . | . | 0.1 | . | . | .
CC(C)(C)C(=O)Nc1sc2c(c1C#N)CCCCC2 | 2.1 | -5.2 | -1.8 | -2.5 | 3.2 | -0.7 | . | . | .
O=C(O)CC1S/C(=N/N=C/c2ccc(-c3ccc(Cl)cc3[N+](=O)[O-])o2)NC1=O (stereo not given) | -1.1 | 5.0 | -0.4 | -2.1 | -2.2 | 10.8* | 14.1* | -4.0 | 12.2
CN(CC(=O)NCc1ccco1)CC(=O)Nc1cc(S(C)(=O)=O)ccc1Cl | 1.3 | 1.8 | -5.6 | . | . | 0.1 | . | . | .
c1cncc(CN=C2Nc3ccccc3CS2)c1 | -3.5 | -11.9 | . | -7.5 | 1.6 | 8.6* | 16.6* | -3.8 | 9.0
O=[N+]([O-])c1ccc(N2CCN(c3ccccc3O)CC2)c(Cl)c1 | -3.4 | -2.1 | -1.6 | 4.1 | 0.8 | 7.0* | 12.1* | 18.3* | 0.9
O=C(OCCN1C(=O)c2ccccc2C1=O)c1cc(S(=O)(=O)N2CCOCC2)ccc1Cl | -1.1 | 1.3 | 2.2 | 0.1 | 1.5 | 0.6 | . | . | .
CC(C)(C)c1ccccc1NC(=O)c1ccc(-n2cncn2)c([N+](=O)[O-])c1 | 3.9 | -1.6 | -3.9 | 0.0 | -3.4 | 13.5* | 43.4* | 2.0 | 14.0
CCN1C(=O)C2(C(C#N)=C(N)Oc3cc(C)oc(=O)c32)c2ccccc21 (stereo not given) | 5.5 | 26.3 | 6.9 | -0.2 | -0.5 | -0.8 | . | . | .
Cc1ccc(CN=C2Nc3ccccc3CS2)cc1 | 1.4 | 3.0 | 0.5 | -2.5 | -3.1 | 18.5* | 31.6* | 2.5 | 8.2
CCCn1c(SCC(=O)Nc2ccc(S(=O)(=O)N(C)C)cc2)n[nH]c1=O | -1.6 | -3.0 | 4.6 | -1.6 | 1.2 | -0.5 | . | . | .
Cc1ccc2nc(SC(C)C(=O)Nc3cccc([N+](=O)[O-])c3)[nH]c2c1 (stereo not given) | -1.5 | -1.3 | 3.5 | -3.0 | 3.9 | 37.7* | 63.6* | 3.4 | 36.9*
Cc1ccccc1Cc1c(C)nc2nc(SCC(=O)NCCCN3CCCCC3)nn2c1C | 9.4 | -3.9 | 4.5 | -1.6 | -0.5 | 0.2 | . | . | .
NC(Cc1ccc(C(F)(F)F)cc1)c1csc(NC(=O)Nc2ccccc2)n1 (stereo not given) | 6.0 | 0.9 | . | . | . | 76.9* | 96.2* | 5.8 | 90.5*
O=C(CSc1ncc(-c2ccccc2)[nH]1)Nc1cccc(O)c1 | -0.8 | -1.7 | -2.1 | -4.1 | -0.6 | 5.6* | 13.4* | 7.8 | 4.7
O=C(Nc1cccc(C(F)(F)F)c1)c1csc([C@H]2C[C@H](O)[C@@H](CO)O2)n1 | 0.6 | -1.9 | . | . | . | -0.3 | . | . | .
C/C(=N\N(Cc1ccccc1)c1ccccc1)c1cccnc1 | -1.8 | -2.7 | 6.5 | -0.8 | -0.8 | -0.8 | . | . | .
Cc1cc(C)c2c(N)c(C(=O)NC3CCCC3)sc2n1 | 0.4 | -2.5 | -1.1 | -3.0 | 4.1 | 0.8 | . | . | .
Cc1nc(NCCC(C)C)c2nnn(Cc3ccccc3)c2n1 | 0.3 | -0.3 | 2.7 | -5.1 | -2.1 | 7.3* | 2.1 | 2.0 | 8.5
O=C(Nc1ccc(S(=O)(=O)Nc2cnc3ccccc3n2)cc1)c1ccc(Cl)c([N+](=O)[O-])c1 | -5.5 | -1.3 | 0.8 | 2.3 | 6.2 | 11.6* | 24.2* | -0.9 | 6.9
Cc1cccc(C(=O)NCCC(=O)Nc2ccc(F)c([N+](=O)[O-])c2)c1 | -3.8 | -5.1 | 4.0 | -0.4 | 2.8 | -0.5 | . | . | .
COc1cc(/C=N\NC(=O)c2ccc(-c3ccccc3)cc2)cc(OC)c1OC(C)=O | 3.0 | 3.7 | -13.0 | . | . | -0.6 | . | . | .
